PMC9199876 (Clinical and Translational Science, 2022)
Where two headings read alike, the source gives them in different places.

Assays:
p-glycoprotein (P-gp) = settings: in vitro; cited from earlier work
OAT1 = settings: in vitro; cited from earlier work
CYP2D6 = settings: in vitro, clinically relevant dose (0.06 μM); cited from earlier work
OAT3 [1] = settings: in vitro; cited from earlier work
[2] = single and multiple doses, healthy men and women; cited from earlier work
[3] = oral administration, dogs; cited from earlier work
OATP1B1/1B3 [4] = settings: in vitro; cited from earlier work
CYP3A4 = settings: in vitro; cited from earlier work
[5] = ref data on file, cited from earlier work
MATE1 = settings: in vitro; cited from earlier work
CYP2C8 [6] = settings: in vitro, clinically relevant dose (0.06 μM); cited from earlier work
OAT3 [7] = settings: at a clinically relevant dose; cited from earlier work
OATP1B1/1B3 [8] = assay: Clinical DDI: effect of single-dose i.v. rifampin; assay type: in vivo, humans (healthy adults); settings: plasma trazpiroben; trazpiroben with rifampin relative to trazpiroben alone
Summary of the method: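 Healthy fasted adults (n = 12) in a two-way crossover: an oral 25 mg capsule of test compound alone, or given immediately after 600 mg rifampin i.v. over 30 min. Washout was ≥7 days. Plasma parent and metabolite were assayed by validated LC-MS/MS and analysed noncompartmentally. The ANOVA on log-transformed AUC∞ and Cmax gave the LSM difference (B – A), which was exponentiated to give GMRs with 90% CIs.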

CYP2C8 [9] = settings: in vitro; cited from earlier work
[10] = Safety and tolerability assessment; assay type: in vivo, humans (healthy adults); settings: for Number of participants with TEAEs / TEAE: Abdominal pain, upper / TEAE: Cough / TEAE: Dermatitis contact / TEAE: Gastrointestinal disorders / TEAE: Headache / TEAE: Nasal congestion / TEAE: Nervous system disorders / TEAE: Respiratory, thoracic, and mediastinal disorders / TEAE: Sensory disturbance / TEAE: Sinus congestion / TEAE: Skin and subcutaneous tissue disorders / TEAE: Sneezing: n = 12
Summary of the method: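 Twelve healthy adults received a single oral 25 mg dose with and without i.v. rifampin 600 mg in crossover. TEAEs were monitored throughout. Vital signs and triplicate 12-lead ECGs were taken at screening (day −28 to −2), predose, and 1, 2, 4, 8 and 48 h post dose in each period. Serum chemistry, hematology and urinalysis were also run. Follow-up included a full physical exam, vital signs and ECG.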

[11] = fasted rats, oral radiolabeled trazpiroben, after 24 h
[12] = trazpiroben 25 mg + rifampin 600 mg

**Q.** With `O=C(O)c1cccc(CN2CN(C3CCCCC3)C3(CCN(CCCC(=O)c4ccccc4)CC3)C2=O)c1` [trazpiroben, Trazpiroben] as the molecule, how does the “substrate of p-glycoprotein (P-gp)” value (p-glycoprotein (P-gp)) read?
**A.** The value was “substrate”.

**Q.** And the “substrate of OAT1” value (OAT1)?
**A.** The value was “not a substrate”.

**Q.** And the “inhibition of CYP2D6” value (CYP2D6)?
**A.** The value was “does not inhibit”.

**Q.** And the “substrate of OAT3” value (OAT3 [1])?
**A.** The value was “not a substrate”.

**Q.** What about the tolerability [2] of the same molecule?
**A.** The tolerability was “well‐tolerated”.

**Q.** And the absolute bioavailability [3]?
**A.** The absolute bioavailability was ~ 20%.

**Q.** And the “substrate of OATP1B1/1B3” value (OATP1B1/1B3 [4])?
**A.** The value was “substrate”.

**Q.** And the “share of metabolism via CYP3A4” value (CYP3A4)?
**A.** Its value is 25.8%.

**Q.** And the “dosed radioactivity excreted in bile” value ([5]; bile duct cannulated rats)?
**A.** The value was ~ 86%.

**Q.** What about the “dosed radioactivity excreted in feces” value ([5]; bile duct cannulated rats) of the same molecule?
**A.** Its value is 11%.

**Q.** And the “dosed radioactivity excreted in urine” value ([5]; bile duct cannulated rats)?
**A.** Its value is 5%.

**Q.** What about the “dosed radioactivity excreted in feces” value [5, 11] of the same molecule?
**A.** The value was ~ 94%.

**Q.** And the “dosed radioactivity excreted in urine” value [5, 11]?
**A.** Its value is 6%.

**Q.** And the “substrate of MATE1” value (MATE1)?
**A.** Its value is “not a substrate”.

**Q.** What about the “inhibition of CYP2C8” value (CYP2C8 [6]) of the same molecule?
**A.** The value was “does not inhibit”.

**Q.** And the “inhibitor of OAT3” value (OAT3 [7])?
**A.** The value was “not an inhibitor”.

**Q.** What about the “AUC∞ geometric mean ratio (90% CI)” value (OATP1B1/1B3 [8]) of the same molecule?
**A.** The value was 5.16 (4.25–6.25) fold.

**Q.** And the “C max geometric mean ratio (90% CI)” value (OATP1B1/1B3 [8])?
**A.** The value was 6.24 (4.62–8.42) fold.

**Q.** What about the “share of metabolism via CYP2C8” value (CYP2C8 [9]) of the same molecule?
**A.** The value was 11.8%.

**Q.** What about the “serum chemistry, hematology, urinalysis, vital signs, and ECG results” value ([10]; all participants, throughout the study) of the same molecule?
**A.** Its value is “remained within normal limits”.

**Q.** And the “AE relating to QT prolongation” value ([10]; current study)?
**A.** Its value is “no clinically relevant AE relating to QT prolongation”.

**Q.** What about the “Number of participants with TEAEs” value ([10]; overall (both treatments)) of the same molecule?
**A.** Its value is 6 (50) n (%).

**Q.** And the “TEAE: Abdominal pain, upper” value ([10]; overall (both treatments))?
**A.** The value was 1 (8) n (%).

**Q.** And the “TEAE: Cough” value ([10]; overall (both treatments))?
**A.** The value was 1 (8) n (%).

**Q.** What about the “TEAE: Dermatitis contact” value ([10]; overall (both treatments)) of the same molecule?
**A.** The value was 1 (8) n (%).

**Q.** And the “TEAE: Gastrointestinal disorders” value ([10]; overall (both treatments))?
**A.** The value was 1 (8) n (%).

**Q.** What about the “TEAE: Headache” value ([10]; overall (both treatments)) of the same molecule?
**A.** The value was 2 (17) n (%).

**Q.** What about the “TEAE: Nasal congestion” value ([10]; overall (both treatments)) of the same molecule?
**A.** The value was 1 (8) n (%).

**Q.** And the “TEAE: Nervous system disorders” value ([10]; overall (both treatments))?
**A.** The value was 3 (25) n (%).

**Q.** What about the “TEAE: Respiratory, thoracic, and mediastinal disorders” value (“TEAE: Respiratory, thoracic” below) ([10]; overall (both treatments)) of the same molecule?
**A.** Its value is 2 (17) n (%).

**Q.** What about the “TEAE: Sensory disturbance” value ([10]; overall (both treatments)) of the same molecule?
**A.** Its value is 1 (8) n (%).

**Q.** And the “TEAE: Sinus congestion” value ([10]; overall (both treatments))?
**A.** The value was 1 (8) n (%).

**Q.** And the “TEAE: Skin and subcutaneous tissue disorders” value ([10]; overall (both treatments))?
**A.** Its value is 1 (8) n (%).

**Q.** What about the “TEAE: Sneezing” value ([10]; overall (both treatments)) of the same molecule?
**A.** Its value is 1 (8) n (%).

**Q.** And the tolerability ([10]; single agent or in combination with rifampin, healthy participants)?
**A.** Its tolerability is “well‐tolerated”.

**Q.** What about the “Number of participants with TEAEs” value [10, 12] of the same molecule?
**A.** The value was 2 (17) n (%).

**Q.** What about the “TEAE: Abdominal pain, upper” value [10, 12] of the same molecule?
**A.** Its value is 0 (0) n (%).

**Q.** What about the “TEAE: Cough” value [10, 12] of the same molecule?
**A.** The value was 1 (8) n (%).

**Q.** What about the “TEAE: Dermatitis contact” value [10, 12] of the same molecule?
**A.** The value was 0 (0) n (%).

**Q.** And the “TEAE: Gastrointestinal disorders” value [10, 12]?
**A.** The value was 0 (0) n (%).

**Q.** And the “TEAE: Headache” value [10, 12]?
**A.** Its value is 1 (8) n (%).

**Q.** What about the “TEAE: Nasal congestion” value [10, 12] of the same molecule?
**A.** Its value is 1 (8) n (%).

**Q.** And the “TEAE: Nervous system disorders” value [10, 12]?
**A.** Its value is 1 (8) n (%).

**Q.** And the “TEAE: Respiratory, thoracic” value [10, 12]?
**A.** Its value is 1 (8) n (%).

**Q.** What about the “TEAE: Sensory disturbance” value [10, 12] of the same molecule?
**A.** Its value is 0 (0) n (%).

**Q.** What about the “TEAE: Sinus congestion” value [10, 12] of the same molecule?
**A.** Its value is 0 (0) n (%).

**Q.** What about the “TEAE: Skin and subcutaneous tissue disorders” value [10, 12] of the same molecule?
**A.** The value was 0 (0) n (%).

**Q.** And the “TEAE: Sneezing” value [10, 12]?
**A.** Its value is 0 (0) n (%).

**Q.** What about the “Number of participants with TEAEs” value ([10]; trazpiroben 25 mg alone) of the same molecule?
**A.** Its value is 6 (50) n (%).

**Q.** And the “TEAE: Abdominal pain, upper” value ([10]; trazpiroben 25 mg alone)?
**A.** The value was 1 (8) n (%).

**Q.** What about the “TEAE: Cough” value ([10]; trazpiroben 25 mg alone) of the same molecule?
**A.** The value was 0 (0) n (%).

**Q.** What about the “TEAE: Dermatitis contact” value ([10]; trazpiroben 25 mg alone) of the same molecule?
**A.** The value was 1 (8) n (%).

**Q.** What about the “TEAE: Gastrointestinal disorders” value ([10]; trazpiroben 25 mg alone) of the same molecule?
**A.** The value was 1 (8) n (%).

**Q.** What about the “TEAE: Headache” value ([10]; trazpiroben 25 mg alone) of the same molecule?
**A.** The value was 2 (17) n (%).

**Q.** What about the “TEAE: Nasal congestion” value ([10]; trazpiroben 25 mg alone) of the same molecule?
**A.** Its value is 0 (0) n (%).

**Q.** And the “TEAE: Nervous system disorders” value ([10]; trazpiroben 25 mg alone)?
**A.** The value was 3 (25) n (%).

**Q.** And the “TEAE: Respiratory, thoracic” value ([10]; trazpiroben 25 mg alone)?
**A.** The value was 1 (8) n (%).
